We go through three compounds from article PMC7231841 (Redox Biology, 2020).

Structures are written as SMILES.

Series [1] addresses Keap1-Nrf2 interaction (Keap1 Kelch domain / FITC-9mer Nrf2 peptide) (Homo sapiens, UniProt Q14145). As to the kind of experiment: Fluorescence polarization. Type of series: binding.
Series [2] can be described thus: HPLC assay for H2O2-induced drug release. Type of series: physicochemical. Put shortly:
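A 10 mM DMSO stock of test compound was diluted to 50 μM final in PBS (10 mM, pH 7.4). H2O2 was added at graded levels (24 h incubation) or at 10 mM (time course), then vortexed. Incubation was at 37 °C in triplicate. Samples taken at intervals were injected directly onto C18 HPLC (70% methanol, 0.5 mL/min, DAD detection). Percent compound came from peak areas against a standard curve.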

The nature of the next series: pH stability in PBS. Particulars: pH 4 to 10, 24 h, 37 °C, 20 μM. Type of series: physicochemical. The procedure, abridged: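 PBS was adjusted to pH 4–10 with 0.1 M HCl or NaOH. Test compound (20 μM) was incubated at 37 °C for 24 h, in triplicate. Solutions were filtered and injected directly on HPLC three times. Percent remaining came from peak areas.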
Series [3] can be described thus: Stability in simulated gastric fluid and simulated intestinal fluid. It is filed as in vitro ADME. To be noted: after 8 h, 37 °C, 20 μM. The procedure, abridged: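 Test compound (20 μM) was incubated separately in commercial artificial gastric and intestinal juices at 37 °C for various times, in three parallel runs. Proteins were precipitated with methanol, vortexed and centrifuged at 5000 rpm for 5 min. Supernatants were analysed by HPLC (C18, 70% methanol, 0.5 mL/min) from peak areas.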

The next series can be described thus: Plasma stability. Type of series: in vitro ADME, rat. To be noted: 20 μM, 37 °C. Put shortly:
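Test compound (20 μM) was incubated in plasma at 37 °C for various times, in three parallel runs. Proteins were precipitated with methanol, vortexed and centrifuged at 12,000 rpm for 5 min. Supernatants were analysed by HPLC from peak areas.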

Series [4] in a line: Liver microsome stability. It is filed as in vitro ADME, rat. The procedure, abridged: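 Rat (CD-1 male) liver microsomes from a 20 mg/mL stock were shaken in PBS at 37 °C for 10 min. Test compound was added from a 0.5 mM DMSO solution, with a 20 μM test level. After 5 min preincubation, the reaction was started with NADPH (6 mM stock). It was quenched with ice-cold acetonitrile at 0, 5, 15, 30 and 45 min. Samples were centrifuged at 5000 rpm for 15 min and supernatants analysed by LC-MS/MS. Ketanserin served as reference.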

Series [5] is described as follows: Parallel artificial membrane permeability assay. It is filed as physicochemical. To be noted: PAMPA. Put shortly:
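Effective permeability (Pe) at pH 7.4 was measured by double-sink PAMPA.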
For orientation: The PAMPA barrier holds no transporters, so it reflects passive diffusion.

The subject of another series is HepG2-ARE-C8 cells. Briefly: Nrf2/ARE luciferase reporter assay. Type of series: cell-based.
For series [6], the system named is RAW264.7 cells. Briefly: qRT-PCR and Western blot of Nrf2-ARE driven genes in LPS-treated cells. Type of series: cell-based, mouse. To be noted: 20 ng/mL LPS 8 h. Put shortly: (§1)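 RAW264.7 cells were pretreated with LPS (20 ng/mL) for 8 h, then exposed to test compound for 16 h. Total RNA was extracted with TRIzol and reverse-transcribed, followed by real-time qRT-PCR. mRNA was normalised to β-actin and expressed as fold of control. Data are means ± SEM, n = 3 independent observations, one-way ANOVA.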
(Real-time PCR tracks product formation cycle by cycle.)

Series [7] concerns RAW264.7 cells. Briefly: Antioxidant capacity. It is filed as cell-based, mouse. Particulars: LPS (20 ng/mL) treated RAW 264.7 cells. Put shortly:
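RAW264.7 cells were pretreated with LPS (20 ng/mL) for 8 h, then exposed to test compound for a further 16 h. SOD activity, GSH-Px activity, GSH/GSSG ratio and MPO activity were measured in the cells. Data are means ± SEM of 3 independent observations, with one-way ANOVA.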

Series [8] relates to RAW264.7 cells. Briefly: Inflammatory factors. Type of series: cell-based, mouse. The procedure, abridged:
as §1

Series [9] in a line: In vivo pharmacokinetic assay. More on the design: species or system SD rats. Particulars: rat.
Series [10] relates to serum IL-1β, IL-6, TNF-α and IFN-γ. As to the kind of experiment: LPS challenge mouse acute inflammation model. Type of series: in vivo, C57BL/6 mice. To be noted: oral, 3 days, LPS 300 μg/kg IP. Put shortly: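 Female C57BL/6 mice (6–8 weeks, 18–20 g) were acclimatised for 2 days. LPS 300 μg/kg/day was given IP in 500 μL on days −3, −2 and −1 (n = 8 per LPS group). Test compound (10 or 40 mg/kg/day) was given intragastrically in 500 μL saline 4 h after each LPS dose. Dexamethasone 10 mg/kg/day served as positive control. Saline IP controls had n = 3. Sera were taken 24 h after the last dose for cytokine ELISA.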

Chain of Keap1-Nrf2 interaction (Keap1 Kelch domain / FITC-9mer Nrf2 peptide) (Q14145 322-609): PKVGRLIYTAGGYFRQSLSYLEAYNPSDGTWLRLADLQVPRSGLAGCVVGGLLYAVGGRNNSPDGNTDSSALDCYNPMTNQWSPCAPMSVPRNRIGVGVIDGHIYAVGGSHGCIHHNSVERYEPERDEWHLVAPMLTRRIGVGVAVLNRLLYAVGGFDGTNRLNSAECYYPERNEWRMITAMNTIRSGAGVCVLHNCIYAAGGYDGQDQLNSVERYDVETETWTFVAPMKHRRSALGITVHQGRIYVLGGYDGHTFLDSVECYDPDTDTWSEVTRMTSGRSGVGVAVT

With `COc1ccc(S(=O)(=O)N(CC(=O)N2CCSC2=O)c2ccc(N(CC(=O)N3CCSC3=O)S(=O)(=O)c3ccc(OC)cc3)c3ccccc23)cc1` [pro1, N,N'-(naphthalene-1,4-diyl)bis(4-methoxy-N-(2-oxo-2-(2-oxothiazolidin-3-yl)ethyl)benzenesulfonamide)], the “Inhibition against Keap-Nrf2 interaction in the FP assay” value in series [1] is on record as “no inhibition”. Also, in series [2] (H2O2 (10 mM), PBS pH 7.4, 37 °C, UPLC/HRMS), the “Production of compound 1 from the prodrug in the presence of H2O2” value is listed as “cannot be observed even after 12 h”.

By bioavailability is commonly meant dose-corrected exposure relative to a reference, in per cent. The CL/F is clearance divided by bioavailability, as obtained after extravascular dosing. As to `COc1ccc(S(=O)(=O)Nc2ccc(N(CC(=O)N3CCSC3=O)S(=O)(=O)c3ccc(OC)cc3)c3ccccc23)cc1` [pro2, 4-methoxy-N-(4-((4-methoxyphenyl)sulfonamido)naphthalen-1-yl)-N-(2-oxo-2-(2-oxothiazolidin-3-yl)ethyl)benzenesulfonamide], in series [1], the “Inhibition against Keap-Nrf2 interaction in the FP assay” value is “no inhibition”. In addition, the “Prodrug released to parent compound 2” value in series [2] (1 mM H2O2, incubating 24 h, PBS pH 7.4, 37 °C) is reported as “approximately 60%”. In [2] (10 mM H2O2, PBS pH 7.4, 37 °C), the “Time to complete release to the parent compound 2” value is recorded as ≤ 3 h. Also, in series [2] (10 mM H2O2, within 3 h), the “Conversion to parent compound 2 determined by HPLC” value was > 98%. For the same compound, the “Stability to hydrolysis in PBS” value in “pH stability in PBS” is given as “relatively stable”. Also, in [3], the “Remaining in simulated gastric fluid (SGF)” value is “more than 50%” and the “Remaining in simulated intestinal fluid (SIF)” value was “more than 50%”. Further, the “Stability in rat plasma” value in “Plasma stability” is listed as “quite stable”. The “Stability in co-incubation with rat liver microsomes” value in series [4] is “quite stable”. The “Pe at pH 7.4” value in series [5] is on record as 6.35 10−6 cm/s. For the same compound, the “Relative ARE induction activity under normal conditions” value with HepG2-ARE-C8 cells (HepG2-ARE-C8 cells, no LPS) is “nearly inactive”. The “Relative ARE induction activity under various concentrations of LPS” value with HepG2-ARE-C8 cells (LPS pretreatment 8 h, then compound 200 nM for 12 h) is given as “LPS concentration-dependent enhancement of Nrf2-ARE inducing activity”. In the series with RAW264.7 cells [6] (compound 500 nM, qRT-PCR), the “Transcription of Nrf2 targeted genes (HO-1, NQO1, GCLM mRNA)” value is recorded as “highly enhanced the transcription”. Also, in the series with RAW264.7 cells [6] (then compound 16 h, Western blot), the “Protein levels of Nrf2 and downstream antioxidant enzymes” value was “remarkably accumulated Nrf2 protein and elevated downstream antioxidant enzymes”. In the series with RAW264.7 cells [7], the “Activities of SOD and GSH-Px” value is reported as “significantly restored the activities”; the “GSH/GSSG ratio and MPO activity” value is on record as “restored the levels nearly back to normal”. Besides, the “LPS-induced elevation of IL-1β and IL-6 protein” value with RAW264.7 cells [8] (LPS (20 ng/mL) 8 h, Western blot) is reported as “almost completely suppressed the elevation”. Besides, the “mRNA levels of IL-1β and IL-6” value in the series with RAW264.7 cells [8] (LPS (20 ng/mL) 8 h, qRT-PCR) is listed as “significant suppression effects”. In the series on RAW264.7 cells [8] (LPS (20 ng/mL), culture supernatants, ELISA), the “Suppression of IL-1β, IL-6 and TNF-α production” value is given as “obvious superiority in the suppression”. In series [9] (I.V. (2 mg/kg)), the Cl_F was found to be 18.5 ± 3.9 mL/min/kg and the Vz_F is recorded as 6.44 ± 4.09 L/kg. Besides, the Vz_F in [9] (P.O. (10 mg/kg)) was 4.79 ± 2.17 L/kg. In series [9] (male, SD, plasma, oral), the bioavailability came to 68.1%. For the same compound, the CL/F in series [9] (male, SD, plasma, po, 10 mg/kg) was 26.4 ± 1.14 mL/min/kg. The “Anti-inflammation effect on serum pro-inflammatory cytokines” value (“Anti-inflammation effect” for short) in [10] (10 mg/kg) is given as “comparable therapeutic effects with DXM”. In [10] (40 mg/kg (high dose)), the “Anti-inflammation effect” value is listed as “more potent effects”.

Regarding `C[C@@H]1C[C@H]2[C@@H]3CCC4=CC(=O)C=C[C@]4(C)[C@@]3(F)[C@@H](O)C[C@]2(C)[C@@]1(O)C(=O)CO` [DXM, Dexamethasone, reference compound], the “Anti-inflammation effect” value in series [10] (10 mg/kg) was “diminished inflammatory response”.
